Assays:
[1] = test system: MRC5; experiment: Cytotoxicity against MRC-5 cells at concentration 1 uM; type: functional; details: Homo sapiens
Summary of the method: (§1)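 MRC-5 human embryonic lung diploid cells were seeded at 5000 per well. After 24 h the cells were washed and exposed to 2-fold drug dilutions in RPMI + 5% FCS, with final DMSO below 0.5%. Incubation was 7 days at 37 °C in 5% CO2. Viability was read by MTT absorbance at 540 nm.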

[2] = test system: MRC5; experiment: Cytotoxicity against MRC-5 cells at concentration 32 uM; type: functional; details: Homo sapiens; summary of the method: as §1
[3] = test system: MRC5; experiment: Cytotoxicity against MRC-5 cells at concentration 0.5 uM; type: functional; details: Homo sapiens; summary of the method: as §1
[4] = test system: MRC5; experiment: Cytotoxicity against MRC-5 cells at concentration 8 uM; type: functional; details: Homo sapiens; summary of the method: as §1
[5] = organism: Mus musculus; experiment: In vitro cytotoxic activity against mouse peritoneal macrophages at a concentration 8 uM; Non-toxic; type: functional
[6] = organism: Mus musculus; experiment: In vitro cytotoxic activity against mouse peritoneal macrophages at a concentration 2 uM; Non-toxic; type: functional
[7] = test system: Plasmodium falciparum; experiment: In vitro growth inhibition of Plasmodium falciparum FcB1R; type: functional, organism-based
Summary of the method: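 Asynchronous P. falciparum cultures were grown in human erythrocytes at 0.5% parasitemia and 1% hematocrit. They were exposed to serial drug dilutions, with DMSO ≤0.1%, for 24 h at 37 °C before adding 0.5 µCi [3H]hypoxanthine per well. Inhibition was measured as incorporated radioactivity versus drug-free controls on the same plate. IC50 came from concentration–response curves, reported as mean ± SD of three independent experiments; FcB1R used several experiments.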

[8] = In vitro cytotoxic activity against mouse peritoneal macrophages at a concentration 32 uM; Toxic; type: toxicity
[9] = In vitro cytotoxic activity against mouse peritoneal macrophages at a concentration 8 uM; Toxic; type: toxicity
[10] = In vitro cytotoxic activity against mouse peritoneal macrophages at a concentration 2 uM; Toxic; type: toxicity
[11] = test system: Plasmodium falciparum; experiment: In vitro growth inhibition of Plasmodium falciparum W2; type: functional, organism-based
[12] = test system: Plasmodium falciparum; experiment: (§2) In vitro growth inhibition of Plasmodium falciparum D6; type: functional, organism-based
[13] = test system: Plasmodium falciparum; experiment: In vitro growth inhibition of Plasmodium falciparum F32; type: functional, organism-based
[14] = In vitro cytotoxicity against mouse peritoneal macrophages at concentration 32 uM; Toxic; type: toxicity
[15] = test system: Plasmodium falciparum; experiment: as §2; type: functional, organism-based; remark: listed apart in the source
Summary of the method: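 Asynchronous P. falciparum cultures in human erythrocytes (0.5% parasitemia, 1% final hematocrit) exposed to serially diluted drug for 24 h at 37 °C, then pulsed with 0.5 µCi [³H]hypoxanthine per well. Inhibition from incorporated radioactivity versus drug-free control on the same plate; IC50 from concentration-response curve; mean ± SD of three independent experiments. DMSO ≤0.1% final.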

| Compound | cytotoxicity at 1 µM [1] [%] | cytotoxicity at 32 µM [2] [%] | cytotoxicity at 0.5 µM [3] [%] | cytotoxicity at 8 µM [4] [%] | Cytotoxicity [5] | Cytotoxicity [6] | IC50 [7] [nM] | Cytotoxicity [8] | Cytotoxicity [9] | Cytotoxicity [10] | IC50 [11] [nM] | IC50 [12] [nM] | IC50 [13] [nM] | Cytotoxicity [14] | IC50 [15] [nM] |
| --- | --- | --- | --- | --- | --- | --- | --- | --- | --- | --- | --- | --- | --- | --- | --- |
| O=C(CNCC(=O)N1CCN(c2ccnc3cc(Cl)ccc23)CCN(c2ccnc3cc(Cl)ccc23)CC1)N1CCN(c2ccnc3cc(Cl)ccc23)CCN(c2ccnc3cc(Cl)ccc23)CC1 | 0 | 0 | 0 | 0 | Not toxic | Not toxic | 103 |  |  |  |  |  |  |  |  |
| CC(N)C(=O)N1CCN(c2ccnc3cc(Cl)ccc23)CCN(c2ccnc3cc(Cl)ccc23)CC1 (configuration not stated) | 0 | 88 | 0 | 0 |  | Not toxic | 228 | Toxic | Toxic |  |  |  |  |  |  |
| O=C(CCCO)N1CCN(c2ccnc3cc(Cl)ccc23)CCN(c2ccnc3cc(Cl)ccc23)CC1 | 0 | 0 | 0 | 0 | Not toxic | Not toxic | 930 |  |  |  |  |  |  |  |  |
| O=C(c1ccc(C(=O)N2CCN(c3ccnc4cc(Cl)ccc34)CCN(c3ccnc4cc(Cl)ccc34)CC2)cc1)N1CCN(c2ccnc3cc(Cl)ccc23)CCN(c2ccnc3cc(Cl)ccc23)CC1 | 0 | 0 | 0 | 0 | Not toxic | Not toxic | 266 |  |  |  |  |  |  |  |  |
| NCCC(=O)N1CCN(c2ccnc3cc(Cl)ccc23)CCN(c2ccnc3cc(Cl)ccc23)CC1 | 0 | 0 | 0 | 0 | Not toxic | Not toxic | > 1000 |  |  |  |  |  |  |  |  |
| NCCN(CCNc1ccnc2cc(Cl)ccc12)CCNc1ccnc2cc(Cl)ccc12 | 0 | 51 | 0 | 0 | Not toxic | Not toxic | 606 |  |  |  |  |  |  |  |  |
| O=C(CCCC(=O)N1CCN(c2ccnc3cc(Cl)ccc23)CCN(c2ccnc3cc(Cl)ccc23)CC1)N1CCNCCN(c2ccnc3cc(Cl)ccc23)CC1 | 0 | 0 | 0 | 0 | Not toxic | Not toxic | 275 |  |  |  |  |  |  |  |  |
| O=C(CCCCCCCCCCCN1CCCCC1)N1CCN(c2ccnc3cc(Cl)ccc23)CCN(c2ccnc3cc(Cl)ccc23)CC1 | 11 | 89 | 0 | 92 |  |  | 109 | Toxic | Toxic | Toxic |  |  |  |  |  |
| O=C(CCCCCCCC(=O)N1CCN(c2ccnc3cc(Cl)ccc23)CCN(c2ccnc3cc(Cl)ccc23)CC1)N1CCN(c2ccnc3cc(Cl)ccc23)CCN(c2ccnc3cc(Cl)ccc23)CC1 | 0 | 0 | 0 | 0 | Not toxic | Not toxic | 22.6 | Toxic |  |  | 67.2 | 41.7 | 46.3 |  |  |
| Clc1ccc2c(N3CCNCCNCC3)ccnc2c1 | 0 | 0 | 0 | 0 | Not toxic | Not toxic | > 1000 |  |  |  |  |  |  |  |  |
| NC(=O)CCC(=O)N1CCN(c2ccnc3cc(Cl)ccc23)CCN(c2ccnc3cc(Cl)ccc23)CC1 | 0 | 0 | 0 | 0 | Not toxic | Not toxic | 980 |  |  |  |  |  |  |  |  |
| O=C(CCCCCCCCCCC(=O)N1CCN(c2ccnc3cc(Cl)ccc23)CCN(c2ccnc3cc(Cl)ccc23)CC1)N1CCN(c2ccnc3cc(Cl)ccc23)CCN(c2ccnc3cc(Cl)ccc23)CC1 | 0 | 0 | 0 | 0 | Not toxic | Not toxic | 79.1 |  |  |  | 180 | 123 | 133 |  |  |
| O=C(CCCCN1CCCCC1)N1CCN(c2ccnc3cc(Cl)ccc23)CCN(c2ccnc3cc(Cl)ccc23)CC1 | 0 | 92 | 0 | 92 |  | Not toxic | 132 | Toxic | Toxic |  |  |  |  |  |  |
| N=C(N)NCCC(=O)N1CCN(c2ccnc3cc(Cl)ccc23)CCN(c2ccnc3cc(Cl)ccc23)CC1 | 0 | 0 | 0 | 0 | Not toxic | Not toxic | > 1000 |  |  |  |  |  |  |  |  |
| O=C(CCCOCc1ccccc1)N1CCN(c2ccnc3cc(Cl)ccc23)CCN(c2ccnc3cc(Cl)ccc23)CC1 | 0 | 14 | 0 | 0 | Not toxic | Not toxic | 1000 |  |  |  |  |  |  | Toxic |  |
| O=C(CCC(=O)N1CCN(c2ccnc3cc(Cl)ccc23)CCN(c2ccnc3cc(Cl)ccc23)CC1)N1CCN(c2ccnc3cc(Cl)ccc23)CCN(c2ccnc3cc(Cl)ccc23)CC1 | 0 | 0 | 0 | 0 | Not toxic | Not toxic | 38.1 |  |  |  | 29.5 | 21.9 | 23.7 |  |  |
| O=C(O)CCC(=O)N1CCN(c2ccnc3cc(Cl)ccc23)CCN(c2ccnc3cc(Cl)ccc23)CC1 | 1 | 0 | 0 | 0 | Not toxic | Not toxic | > 1000 |  |  |  |  |  |  |  |  |
| CC(NC(=O)OC(C)(C)C)C(=O)N1CCN(c2ccnc3cc(Cl)ccc23)CCN(c2ccnc3cc(Cl)ccc23)CC1 (configuration not stated) | 0 | 0 | 0 | 0 | Not toxic | Not toxic | 463 |  |  |  |  |  |  |  |  |
| O=C(CCCC(=O)N1CCN(c2ccnc3cc(Cl)ccc23)CCN(c2ccnc3cc(Cl)ccc23)CC1)N1CCN(c2ccnc3cc(Cl)ccc23)CCN(c2ccnc3cc(Cl)ccc23)CC1 | 0 | 0 | 0 | 0 | Not toxic | Not toxic | 18.3 |  |  |  | 29.2 |  | 17.9 |  | 18.5 |
| O=C(CCCC(=O)N1CCN(c2ccnc3cc(Cl)ccc23)CCN(c2ccnc3cc(Cl)ccc23)CC1)N1CCNCCNCC1 | 0 | 0 | 0 | 0 | Not toxic | Not toxic | > 1000 |  |  |  |  |  |  |  |  |
| O=C(O)CCCC(=O)N1CCN(c2ccnc3cc(Cl)ccc23)CCN(c2ccnc3cc(Cl)ccc23)CC1 | 0 | 0 | 0 | 0 | Not toxic | Not toxic | 940 |  |  |  |  |  |  |  |  |
| Clc1ccc2c(NCCN(CCNc3ccnc4cc(Cl)ccc34)Cc3ccnc4ccccc34)ccnc2c1 | 0 | 0 | 0 | 0 | Not toxic | Not toxic | > 1000 |  |  |  |  |  |  |  |  |
| O=C(CCCCCCCN1CCCCC1)N1CCN(c2ccnc3cc(Cl)ccc23)CCN(c2ccnc3cc(Cl)ccc23)CC1 | 0 | 91 | 0 | 91 |  |  | 81.1 | Toxic | Toxic | Toxic |  |  |  |  |  |
| CC(C)(C)OC(=O)NCCC(=O)N1CCN(c2ccnc3cc(Cl)ccc23)CCN(c2ccnc3cc(Cl)ccc23)CC1 | 0 | 100 | 0 | 0 | Not toxic | Not toxic | > 1000 |  |  |  |  |  |  | Toxic |  |

From ChEMBL document CHEMBL1134480, “Antiplasmodial activity and cytotoxicity of bis-, tris-, and tetraquinolines with linear or cyclic amino linkers” (J Med Chem, 2001)
